# Experimental data reported in PubChem BioAssay AID743061 (The Scripps Research Institute Molecular Screening Center, 2013).
# Target: Methionine--tRNA ligase, mitochondrial (Homo sapiens) (UniProt Q96GW9)
# Assay: inhibitors of human mitochondrial MetRS, late-stage follow-up, selectivity assay for T. brucei MetRS inhibitor project, biochemical, radioactivity, round 1 (AID 743061);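 also: 0% = DMSO with full reaction and 100% = DMSO wells lacking tRNA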
# Settings: recombinant human mtMetRS, [3H]Met tRNA charging, at 1 µM, stronger effect = higher value
# Method in brief: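 Material: Recombinant human mitochondrial methionyl-tRNA synthetase (MetRS) | Medium: pH 8.0 buffer, 2.5 mM ATP | Reagent: [3H]Met 240 nM plus bulk E. coli tRNA | Compound: 10 and 1 µM | Schedule: 15 min compound–enzyme preincubation, then 1 h reaction at room temperature | Measured by: Scintillation counts of TCA-precipitated charged tRNA on filters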
row,SMILES,inhibition [%]
1,COc1ccc(NC(=O)CSc2nnc3c4cc(C)ccc4n(C)c3n2)cc1,-0.75
2,O=C(CSC1CC(=O)N(c2cccc(Cl)c2)C1=O)Nc1ccc(Br)cc1 (centres undefined),-12.3
3,O=C1[C@@H]2Cc3c([nH]c4ccccc34)C(c3cccc([N+](=O)[O-])c3)N2C(=O)CN1CCCO (some centres undefined),-17.4
4,CN(CC(=O)Nc1ccc(Cl)cc1)C(=O)c1ccc(-n2cncn2)c([N+](=O)[O-])c1,-36.7
5,O=C(Cn1cc(C(=O)C(=O)N2CCOCC2)c2ccccc21)NCC1CCCO1 (centres undefined),-9.17
6,COCCc1nc2ccc(C(=O)NCCc3nc4ccc(OC)cc4[nH]3)cc2o1,-5.43
7,Brc1cnc2nc(SCc3nc4ccccc4[nH]3)[nH]c2c1,-21.5
8,CC1Cc2ccccc2N1C(=O)Cn1cc(C(=O)C(=O)N2CCOCC2)c2ccccc21 (centres undefined),-0.48
9,C[C@H](O)[C@@H]1C(=O)N2CCc3c([nH]c4ccccc34)[C@@H]2C[C@@H]1N(C)Cc1ccc2c(c1)OCO2,-17.7
10,COc1ccc(OCC(O)CNC(=O)Nc2ccc(Cl)cc2)cc1 (centres undefined),-6.26
11,Cc1ccc(CNC(=O)CSc2nnc3c(n2)[nH]c2ccc(C)cc23)cc1,1.77
12,Cc1cccc2[nH]c(CCN(C)C(=O)c3cccc(C4CCNC4)c3)nc12 (centres undefined),-6.15
13,CC(C)(C)[C@H]1C=C(C(=O)NCc2nc3ccccc3[nH]2)O[C@@H](OCc2ccc(CO)cc2)C1,-20.5
14,O=C(NCc1nc2ccccc2[nH]1)C1=C[C@H](c2ccc(Br)cc2)C[C@H](OCc2ccc(CO)cc2)O1,0.59
15,Cc1ccc(C(=O)NCCc2nc3ccccc3[nH]2)cc1C,1.34
16,O=C(C(=O)N1CCOCC1)c1cn(CC(=O)N2CCCc3ccccc32)c2ccccc12,8.2
17,O=C(Cn1cnc2ccccc21)Nc1cccc([N+](=O)[O-])c1,-15.4
18,CCCCn1c(CCNC(=O)c2ccc(F)cc2)nc2ccccc21,3.64
19,O=C(NCc1nc2ccccc2[nH]1)C1=C[C@@H](c2ccc(Br)cc2)C[C@@H](OCc2ccc(CO)cc2)O1,-11.6
